# Assay results collected from several papers.
# Protocols differ between the studies behind these lines.
# Target: Serine/threonine-protein kinase haspin (HASPIN, Homo sapiens, UniProt Q8TF76)
# Residues used in one study (Q8TF76 1-798): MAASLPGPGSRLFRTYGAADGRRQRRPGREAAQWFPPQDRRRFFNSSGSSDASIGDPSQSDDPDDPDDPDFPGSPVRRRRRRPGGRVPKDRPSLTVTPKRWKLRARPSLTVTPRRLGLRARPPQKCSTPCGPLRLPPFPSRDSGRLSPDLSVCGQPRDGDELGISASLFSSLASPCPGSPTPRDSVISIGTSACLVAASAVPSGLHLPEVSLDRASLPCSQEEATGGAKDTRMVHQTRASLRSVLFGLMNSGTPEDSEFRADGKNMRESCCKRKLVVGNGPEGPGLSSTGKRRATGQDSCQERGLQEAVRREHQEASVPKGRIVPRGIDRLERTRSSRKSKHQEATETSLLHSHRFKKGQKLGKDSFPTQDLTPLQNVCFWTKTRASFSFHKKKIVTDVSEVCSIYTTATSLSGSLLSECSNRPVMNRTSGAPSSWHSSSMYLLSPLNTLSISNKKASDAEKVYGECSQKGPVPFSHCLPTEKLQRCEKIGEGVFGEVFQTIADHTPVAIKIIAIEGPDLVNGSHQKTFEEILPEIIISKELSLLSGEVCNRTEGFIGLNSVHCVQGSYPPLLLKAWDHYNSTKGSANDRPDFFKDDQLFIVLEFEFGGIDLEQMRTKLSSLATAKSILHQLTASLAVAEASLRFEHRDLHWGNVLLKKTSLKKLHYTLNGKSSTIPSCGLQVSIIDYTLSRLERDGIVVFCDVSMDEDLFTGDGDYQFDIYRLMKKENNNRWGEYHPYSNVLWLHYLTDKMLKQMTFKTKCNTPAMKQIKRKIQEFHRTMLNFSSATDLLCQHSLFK
SMILES,test,setting,remaining binding [%]
COc1ccnn2ncc(-c3ccnc(N(C)C)n3)c12,binding,1 µM,1.8
Cc1cnc(Nc2ccc(C(=O)N3CCC(N4CCCC4)CC3)cc2)nc1-c1cc2ccccc2s1,"binding, competition with immobilised ligand",1 µM,83
CNC(=O)[C@@H]1CC[C@@H](n2c(-c3ccc4cnccc4c3)nc3ccc(C(=O)NCc4cccc(C(N)=O)c4)cc32)C1,"binding, competition with immobilised ligand",1 µM,99
Cn1nc(C(F)(F)F)cc1-c1cnc(N2CCc3cc(S(=O)(=O)Nc4c(F)cc(Cl)cc4F)cc(N4CCCC4=O)c32)nc1,"cell-free assay, competition with immobilised ligand",1 µM,68
N[C@@H]1CCN(c2nccc(-c3cnn4ncccc34)n2)C1,binding,1 µM,2.5
CCC(=O)N[C@@H]1CC[C@H](C(=O)N(C)c2ccc(-c3nc4ccccc4o3)cc2)C1,"cell-free assay, competition with immobilised ligand",1 µM,100
C[C@H]1CCN(c2nccc(-c3cnn4ncccc34)n2)C1,binding,1 µM,2.1
COc1ncc2cc3ccccc3nc2c1C#N,"cell-free assay, competition with immobilised ligand",5 µM,51
CN(CCCC(F)(F)F)c1nccc(-c2cnn3ncccc23)n1,binding,1 µM,11
CCS(=O)(=O)c1cc2cc(C[C@@](O)(CC(C)(C)c3ccc(F)cc3C(N)=O)C(F)(F)F)[nH]c2cn1,"cell-free assay, competition with immobilised ligand",1 µM,80
CN(C)c1nccc(-c2cnn3ncccc23)n1,binding,1 µM,1.5
CCN1CCN(Cc2ccc(C(=O)Nc3ccc(C)c(Oc4ccc5c(c4)CC(=O)N5)c3)cc2C(F)(F)F)CC1,"binding, competition with immobilised ligand",1 µM,100
c1cncc(-c2cccc(Nc3nccc(NC4CCCCC4)n3)c2)c1,"binding, competition with immobilised ligand",10 µM,23
O=C(Nc1c[nH]nc1C(=O)NC1CCNCC1)c1cc(F)cc(F)c1,"binding, competition with immobilised ligand",1 µM,96
FC(F)(F)Oc1cccc(-c2cnc3ccc(-c4ccncc4)nn23)c1,"binding, competition with immobilised ligand",5 µM,4.6
O=C(c1ccc(Nc2nccc(-c3cc4ccccc4s3)n2)cc1)N1CCC(N2CCCC2)CC1,"binding, competition with immobilised ligand",1 µM,64
Cc1cc(NC(=O)c2cccc(S(F)(F)(F)(F)F)c2)cc(-n2ccn3nc(-c4cccnc4)cc23)c1,"cell-free assay, competition with immobilised ligand",1 µM,70.9
CN(C)c1nccc(-c2cnc3ncccn23)n1,binding,1 µM,2.8
CS(=O)(=O)N1CCCC(NC(=O)[C@H](CCC2CCCCC2)NC(=O)c2ccc(CNc3ncnc4c3nnn4-c3ccccc3)cc2)C1 (stereo partly shown),"cell-free assay, competition with immobilised ligand",0.1 µM,100
O=C(c1ccc(Nc2ncc(Cl)c(-c3ccc(Cl)s3)n2)cc1)N1CCC(N2CCCC2)CC1,"binding, competition with immobilised ligand",1 µM,39
CC(=O)N1CCC(c2ccc(C(=O)NC3=NCCN3)cc2C(F)(F)F)CC1,"cell-free assay, competition with immobilised ligand",1 µM,78
CN(c1nccc(-c2cnn3ncccc23)n1)C1CC1,binding,1 µM,18
